# From ChEMBL document CHEMBL4513216, “Probing the Open Global Health Chemical Diversity Library for Multistage-Active Starting Points for Next-Generation Antimalarials” (ACS Infect Dis, 2020)
# Test: Toxicity liver stage against HepG2, at 10uM
# Format: cell-based
# Set-up: test concentration 10 uM, cell line HepG2-A16-CD81EGFP
# Conditions: human, HepG2-A16-CD81EGFP cells; read-out: INHIBITION
# Procedure, shortened: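 Uninfected HepG2-A16-CD81EGFP cells, 3 × 10^3 per well, 1536-well, plated on prespotted compound at 10 μM final, parasite-free screening media added to match infected plates; puromycin 10 μM positive, DMSO 0.5% negative; run in parallel with 48 h PbLuc assay at 37 °C, 5% CO2; viability by CellTiter-Glo luminescence, normalized to controls.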
row,Structure (SMILES),cytotoxicity at 10 µM [%]
1,Cc1cccc(CN2C[C@@H](F)[C@@H](OCc3nc4ccccc4[nH]3)C2)n1,8.01
2,Clc1ccc(CN2CCOC[C@H](Oc3cccnc3)C2)cc1,6.12
3,O=C1N(Cc2ccccn2)C[C@H]2CN(C3CCOCC3)CCN12,7.94
4,COCCN1C[C@H]2CN(C(=O)c3ccc4c(c3)OCO4)CCN2C1=O,13.7
5,O=C(Cc1cccs1)N1CC(c2nc(-c3cnccn3)no2)C1,-0.921
6,COC(=O)N1CCC(CNS(=O)(=O)c2cnn(C)c2)CC1,-9.03
7,COCCNC(=O)c1ccc2ccc(N3CCN(CC4CC4)CC3)n2c1,6.59
8,CN(C)CC(=O)N1CCC2(CC1)CN(Cc1cccnc1)C(=O)CO2,-8.99
9,CC(C)NC(=O)c1ccc2c(c1)nc1n2CCN(Cc2ccco2)C1,8.16
10,CC(C)[C@H](NC(=O)NC1CCS(=O)(=O)C1)C(=O)NCc1cccnc1 (some centres not stated),5.47
11,O=C(Cn1ccc2c(Cl)cccc21)N[C@@H](C(=O)O)c1ccccc1,2.19
12,O=C(CCc1ccccc1)NCC1CCN(Cc2ccsc2)CC1,5.27
13,O=S(=O)(Nc1cnn(C2CCOCC2)c1)c1ccc2c(c1)CCO2,5.42
14,CN1C(=O)C[C@@H]2[C@@H]1CCN2C(=O)c1ccc[nH]1,-14.8
15,CCc1ccc(NC(=O)Nc2c(O)oc3ccccc3c2=O)cc1,5.95
16,CCn1nnc(NCc2cc(Cl)cc(Cl)c2OC)n1,13.6
17,CCCc1noc(C2CCCCN2C(=O)C2CCCC2)n1 (configuration not stated),-35.8
18,CCCc1nc(NCCCO)c2c(n1)c(C)nn2CC,2.55
19,CN(C)C(=O)c1cn[nH]c1C1CCCN1Cc1cncn1C (configuration not stated),-1.89
20,CC(C)c1cc(C(=O)N[C@@H]2CC[C@@H](Oc3ccccc3)[C@@H]2O)on1,2.27
21,Cc1c(S(=O)(=O)N2CCCCC2c2nnc(-c3cccs3)o2)cnn1C (configuration not stated),3.22
22,CN(C)S(=O)(=O)N1CCC(c2c(C(N)=O)sc3ccccc23)C1 (configuration not stated),4.83
23,CNc1nccnc1C1CN(C(=O)c2c[nH]cn2)CCO1 (configuration not stated),3.4

row,Structure (SMILES),cytotoxicity at 10 µM [%]
1,Cn1cccc1C(=O)N1CCCCC1c1ccn2ccnc2n1 (configuration not stated),-28.2
2,COCc1nc(C2CCN(Cc3nccn3C)CC2)no1,-14.2
3,CCn1cc(CN2C[C@@H]3CCCN3C[C@H]2CCSC)c(C)n1,-15.3
4,COc1ccc(CN2CCc3c(nc(-c4ccccn4)[nH]c3=O)C2)cc1,-15.9
5,COc1ccc(SC(C)C(=O)N2CCC(C(=O)N3CCCC3)CC2)cc1 (configuration not stated),1.03
6,CCc1ccccc1CNC(=O)CNC(=O)C(C)(C)C,2.29
7,O=C(NCCNC(=O)C1CC1)c1sccc1Br,1.66
8,O=C(c1cc(C2CCCC2)no1)N1CC(O)C1,-1.57
9,Cc1nc(CNCc2ccc(N3CCC(CO)CC3)nc2)cs1,1.58
10,Cc1nn(C)c(C)c1C1CCCN1c1ncnc2c1CCC2 (configuration not stated),13.1
11,Cc1ccoc1C(=O)NC(CC(C)C)C(=O)N1CCC(CO)CC1 (configuration not stated),0.794
12,CC(C)(CNC(=O)Nc1nccs1)N1CCOCC1,-9.47
13,CNC(=O)NC(=O)CCN1CCCC1c1nc(C2CCCCC2)co1 (configuration not stated),5.44
14,O=C(c1csc(-c2cccs2)n1)N1CCN2CCCCC2C1 (configuration not stated),-3.04
15,OCC(O)CSCc1nnc(-c2cccc(F)c2)o1 (configuration not stated),15.4
16,COc1cccc(CNc2nc(C)cc(C)n2)c1OC,-6.44
17,Cc1cccc(COc2ccccc2C(=O)N2CCC(C(N)=O)CC2)c1,-7.08
18,O=C(Cn1cc(C2CC2)nn1)NC(c1cc(F)ccc1F)C1CC1 (configuration not stated),-12.6
19,CC(CC#N)N(C)Cc1ccc(F)cc1F (configuration not stated),6.03
20,Cc1ccc2cc(C(=O)N3CCN(S(C)(=O)=O)CC3)[nH]c2c1,-58.1
21,Cc1c(C(=O)N2CCC(C(O)c3ccc(Cl)cc3)CC2)cnn1C (configuration not stated),-0.916
22,Cn1nccc1CNC(=O)NC1CCN(c2ncccc2Cl)C1 (configuration not stated),4.37
23,Cc1nc2n(n1)CCN(S(=O)(=O)c1ccc(Cl)cc1)C2,5.76

row,Structure (SMILES),cytotoxicity at 10 µM [%]
1,CN(Cc1ccco1)C(=O)CN1CCc2ccccc2C1,-2.19
2,Cc1cc(C(C)NC(=O)c2cnc3onc(C)c3c2)c(C)o1 (configuration not stated),6.15
3,COc1ccccc1CN(CC1CCCO1)C(=O)c1cc(C)n[nH]1 (configuration not stated),-2.28
4,N#Cc1ccc(SCCC(=O)N(Cc2cccnc2)C2CC2)cc1,12.3
5,Cc1cc(C(C)(O)CNC(=O)C2(C)CCCC2)c(C)o1 (configuration not stated),-4.88
6,CCNC(=O)NC(=O)CN1CCOC(c2ccc(Br)cc2)C1 (configuration not stated),2.08
7,CCc1nccn1CC(=O)Nc1cccc(C(=O)OC)c1,-6.88
8,COc1ncccc1C(=O)N1CCC(CNC(C)=O)CC1,3.17
9,O=C(CCNS(=O)(=O)c1ccc2c(c1)CCCC2)NCc1ccoc1,5.86
10,CCc1nnc2n1CCN(Cc1csc(-c3ccsc3)n1)C2,-17.5
11,CCc1ccccc1C(=O)N1CCN(S(C)(=O)=O)[C@@H](C)C1,-8.72
12,Cc1n[nH]c(C2CN(C(=O)c3ccco3)CCO2)n1 (configuration not stated),-14.5
13,Cc1c(NC(=O)NCC(C)N2CCOCC2)cccc1OC(F)F (configuration not stated),-2.88
14,Cn1ccnc1CCC1CCCCN1Cc1nccn1C (configuration not stated),8.13
15,CN1CCN2CCN(Cc3cnc(NCc4ccccc4)nc3)CC2C1 (configuration not stated),-16.8
16,CC1(C)Cc2nc(C(C)(C)C)ncc2C(NC(=O)C2(N)CC2)C1 (configuration not stated),-2.49
17,COc1cccc(CCC2CCCN(C(C)=O)C2)c1 (configuration not stated),-15.9
18,O=C(C1CCCO1)N1CCC(n2cc(-c3ccc(F)cc3)nn2)CC1 (configuration not stated),-1.41
19,Cc1nc(NC(=O)N(C)Cc2ccoc2)nn1C,-6.03
20,Cc1cnn(CCC(=O)N2CCC3(CCC(=O)N(CC4CC4)C3)CC2)c1,-2.62
21,CN(C)Cc1nnc(C2CCCN(c3nc(C(N)=O)cs3)C2)n1C (configuration not stated),1.05
22,CCNc1ccc(-c2ccnc3c2ccn3C)nn1,-18.1
23,Cc1cc(C(=O)NC(C)c2nnn[nH]2)c2ccc(C)c(C)c2n1 (configuration not stated),-10.7

row,Structure (SMILES),cytotoxicity at 10 µM [%]
1,OCCNc1cc(N2CCN(Cc3ccccc3)C(CCO)C2)ncn1 (configuration not stated),6.45
2,O=C(NCc1cccnc1N1CCc2ccccc2C1)c1cnc[nH]1,5.97
3,COc1ccccc1[C@@H]1CN(Cc2cc(C(C)(C)C)[nH]n2)C[C@H]1C(=O)O,18.4
4,CCc1ncc(CNC2CC(=O)N(CCc3cccc(Cl)c3)C2)cn1 (configuration not stated),-3.62
5,CC(=O)c1cn(CC(=O)NC(C(=O)O)C(C)C)c2ccccc12 (configuration not stated),0.415
6,CCc1nc(C)c(C(=O)NCCn2nc3ccccn3c2=O)s1,-9.42
7,CN(C)CC1CN(Cc2nc(-c3ccccn3)no2)CCO1 (configuration not stated),-5.8
8,CC(NC(=O)NCCCN1CCCCCC1=O)c1nncn1C (configuration not stated),-0.734
9,CC(C)CCN(CCC(C)C)Cc1nc2c(cnn2C)c(=O)[nH]1,-5.57
10,O=C(COc1ccc2c(c1)CCC2)NS(=O)(=O)c1cccnc1,-4.63
11,COC(=O)c1ccc(N2CCN(C(=O)c3cc(C)no3)C(C)C2)cc1 (configuration not stated),-0.192
12,CNC(=O)CCS(=O)(=O)Cc1cc(Cl)c2c(c1)OCCCO2,-6.31
13,CCc1nc(CN(C(C)=O)C2CCN(Cc3ccccc3F)C2)no1 (configuration not stated),-12.3
14,COc1ccc(C2=CCN(C(=O)CN(C)S(C)(=O)=O)CC2)cc1,-3.99
15,c1ccc(OCCN2CCc3c(ncn3C3CC3)C2)cc1,-10.3
16,O=S(=O)(CCN1CCc2c(ncn2C2CC2)C1)c1ccccc1,-14.5
17,COc1ncccc1CNC(=O)NC(C)Cn1cccn1 (configuration not stated),-12.5
18,COc1ccc(C(=O)N2CCCS2(=O)=O)cc1,-1.88
19,CCc1nccn1C1CCCN(C(=O)c2c(C)nsc2NC)C1 (configuration not stated),-5.86
20,Cn1ccnc1CN1CCCN(C(=O)COC2CCCC2)CC1,-18.1
21,CC(O)CN1CCN(C(=O)c2ccn(-c3cccc(Cl)c3)n2)CC1 (configuration not stated),-6.8
22,CC(NC(=O)N1CCN(CCc2ccccc2)CC1)c1nncn1C (configuration not stated),0.0722
23,CCCOc1cc(CNC(=O)Nc2cccnc2N2CCCC2)ccn1,-2.06

row,Structure (SMILES),cytotoxicity at 10 µM [%]
1,COc1ccccc1C(=O)N(C)Cc1ncc(C)c(OC)c1C,5.37
2,CN(C)C(=O)COCc1cncc2c1CCN(Cc1ccccn1)C2,-2.51
3,NCC1CCC(c2c(C(=O)NCCO)sc3ccccc23)CC1 (configuration not stated),-11
4,Cc1ccc(N2CCc3c(CN(C)Cc4ccco4)cncc3C2)nn1,-6.57
5,Cn1cc(C(=O)NCc2cn3c(n2)CN(CC2CCOC2)CC3)cn1 (configuration not stated),5.22
6,CC(C)c1nn(C)c(N(C)C)c1CNCc1cscn1,-5.54
7,Cc1nc(CN2CCC3(CCN(Cc4nccn4C)CC3)C2=O)cs1,-1.43
8,CN(C)C(=O)[C@@H]1CCO[C@@H]2CCN(Cc3ccccc3)C[C@@H]21,-12.1
9,Cc1cccc(CN2C(=O)CCC23CCN(c2ccccn2)CC3)n1,3.2
10,O=C1CC2(CCN(Cc3ccncc3)C2)CN1c1cccc(F)c1 (configuration not stated),-152
11,O=C1N(c2cncnc2)CCC12CCCN(Cc1ccccn1)C2 (configuration not stated),-9.35
12,CCOCC1CN(C(=O)c2cnoc2C)Cc2cnn(C)c21 (configuration not stated),0.384
13,COCCn1cc2c(n1)C(CNCc1ccco1)OCC2 (configuration not stated),-11.9
14,Cc1ccc(CNC(C)c2ccc(N3CCN(C)CC3)c(F)c2)o1 (configuration not stated),-2.76
15,CN(C)C[C@@H]1CCC[C@@H]2CN(c3cccnc3)C[C@@H]21,-11.9
16,COCC1CC2(CCN(Cc3cccc(C#N)c3)CC2)CN1C(C)C (configuration not stated),0.866
17,CC(C)N1C(=O)C2(CCN(C)CC2)c2cc(F)ccc21,-110
18,O=S(=O)(c1cccs1)N1CCCn2cnc(CN3CCCC3)c2C1,1.14
19,CN1CC(=O)N(c2ccccc2)CC12CCN(CC1CCOCC1)C2 (configuration not stated),4.22
20,O=C(NCCn1nc(C2CCNC2)c2cccnc21)c1ccccc1 (configuration not stated),-23.9
